Published values of several laboratories.
Compare with care: the assays were run in different laboratories.
Target: G protein-coupled receptor kinase 4 (GRK4, Homo sapiens, UniProt P32298)

Cc1ccc(NC(=O)c2ccnc(C(F)(F)F)c2)cc1-c1cc(OCCO)nc(N2CCOCC2)c1 — remaining binding (binding; 1 µM): 99%
CCCCC(=O)Nc1ccc(-c2ccc3ncn(CCC)c(=O)c3c2)cn1 — remaining binding (binding, competition with immobilised ligand; 0.5 µM): 93%
C=CC(=O)N1CCC([C@@H]2CCNc3c(C(N)=O)c(-c4ccc(Oc5ccccc5)cc4)nn32)CC1 — inhibition (enzyme activity, inhibitor; 1 µM): 8%
C[C@]1(O)CCCN(c2nc(Nc3ccc(S(=O)(=O)N[C@H]4CC[C@H](CN5CCN(c6ccc(C7CCC(=O)NC7=O)cc6F)CC5)CC4)cc3F)ncc2C(F)(F)F)C1 (stereo partly drawn) — remaining binding (binding, competition with immobilised ligand; 1 µM): 87%
CC(C)S(=O)(=O)c1ccc2nccc(Nc3ccc4sc(C5CCCC5)nc4c3)c2c1 — activity vs control (enzyme activity, inhibitor; 1 µM): 112%
CN1CCN(C(=O)c2ccc(NC(=O)Nc3ccc(N(C)c4ccnc(Nc5ccc(CS(C)(=O)=O)cc5)n4)cc3)cc2)CC1 — remaining binding (binding; 1 µM): 4.5%
C1=C/COCc2cc(ccc2OCCN2CCCC2)Nc2nccc(n2)-c2cccc(c2)COC/1 — remaining binding (binding; 0.1 µM): 13%
CNS(=O)(=O)c1ccc(Nc2ncc(C(F)(F)F)c(N3CCC[C@](C)(O)C3)n2)c(C)c1 — remaining binding (binding, competition with immobilised ligand; 1 µM): 100%
C=CC(=O)N1CCC[C@@H](n2nc(-c3ccc(Oc4ccccc4)cc3)c3c(N)ncnc32)C1 — inhibition (enzyme activity, inhibitor; 1 µM): 3%
